For orientation: logD means the decadic logarithm of the distribution of all forms, ionised or not, between an organic phase and buffer at a given pH. Read a high logD as a more lipophilic compound. Broadly, the IC50 is the concentration that gives 50% inhibition.

Data set [1] deals with Streptococcus pyogenes. Kind of data set: Antibacterial activity against Streptococcus pyogenes after 24 hrs by CLSI method. The class given is functional. The method, boiled down: (§1)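 Broth dilution per CLSI; compounds in DMSO, 10 doubling dilutions. Organisms grown overnight on agar, suspended in suitable liquid medium to 0.5 McFarland, then diluted 1 in 10 for final inoculum.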

The test system of data set [2] is Escherichia coli. Kind of data set: Antibacterial activity against TolC-deficient Escherichia coli after 24 hrs by CLSI method. It is filed as functional. The method, boiled down: as §1
Data set [3] relates to Pseudomonas aeruginosa. Kind of data set: Antibacterial activity against Pseudomonas aeruginosa after 24 hrs by CLSI method. The class given is functional. In a few lines: as §1
For data set [4], the system named is Streptococcus pneumoniae. Kind of data set: Antibacterial activity against Streptococcus pneumoniae after 24 hrs by CLSI method. It is filed as functional. The method, boiled down:
as §1

For data set [5], the system named is Escherichia coli. Kind of data set: Antibacterial activity against Escherichia coli after 24 hrs by CLSI method. The class given is functional. The method, boiled down:
as §1

In data set [6] the test system is Haemophilus influenzae. Description: Antibacterial activity against Haemophilus influenzae after 24 hrs by CLSI method. It is filed as functional. The method, boiled down: as §1
Data set [7] deals with Staphylococcus aureus. Kind of data set: Antibacterial activity against Staphylococcus aureus after 24 hrs by CLSI method. It is filed as functional. In a few lines: as §1
The test system of data set [8] is Moraxella catarrhalis. Kind of data set: Antibacterial activity against Moraxella catarrhalis after 24 hrs by CLSI method. It is filed as functional. In a few lines: as §1
Data set [9] can be described thus: Lipophilicity, log D of the compound by shake flask method using LC-MS analysis. The conditions noted are these: octanol/water. The class given is physicochemical. In a few lines: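 Shake-flask partitioning, experimental, with LC–MS quantitation.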
The test system of data set [10] is Klebsiella pneumoniae. Kind of data set: Antibacterial activity against Klebsiella pneumoniae after 24 hrs by CLSI method. The class given is functional. The method, boiled down: as §1
Data set [11] is described as follows: Inhibition of ParC in reconstituted Escherichia coli ParC/ParE assessed as ParE ATPase activity after 24 hrs by ammonium molybdate/malachite green method.
Data set [12] can be described thus: Inhibition of Escherichia coli DNA gyrase supercoiling activity.

In brackets after ≈: the same amount, converted by molar mass.

As to `O=C1COc2ccc(CNC3CCN(CCN4C(=O)COc5ccc([N+](=O)[O-])cc54)CC3)nc2N1`, the MIC in data set [1] was 0.3 µM (≈ 0.145 µg/mL); in data set [2] it was less than 0.02 µM; in data set [3] it was 5.9 µM (≈ 2.85 µg/mL); in data set [4] it was 0.5 µM (≈ 0.241 µg/mL); in data set [5], 0.5 µM (≈ 0.241 µg/mL); in data set [6], 0.1 µM (≈ 0.0482 µg/mL). Moreover, in data set [7], the MIC worked out at 0.3 µM (≈ 0.145 µg/mL).

As for `CCS(=O)(=O)c1ccc2c(c1)N(CCN1CCC(NCc3ccc4c(n3)NC(=O)CO4)CC1)C(=O)CO2`, the MIC is 15.1 µM (≈ 8 µg/mL) in data set [1]; 1.9 µM (≈ 1.01 µg/mL) in data set [2]; greater than 15.1 µM in data set [3]; greater than 15.1 µM in [4]; greater than 15.1 µM in data set [5]; 7.6 µM (≈ 4.03 µg/mL) in [6]. Besides, the results for the MIC in [7] and in data set [8] were greater than 15.1 µM and 7.6 µM (≈ 4.03 µg/mL), respectively. For the same molecule, the logD in data set [9] is -0.1.

Take `O=C1COc2ccc(CNC3CCN(CCN4C(=O)COc5ccc(OC(F)(F)F)cc54)CC3)nc2N1`: the MIC in data set [1] was found to be 1 µM (≈ 0.521 µg/mL); in data set [2] it was 0.1 µM (≈ 0.0521 µg/mL); in data set [3], 15.3 µM (≈ 7.98 µg/mL); in [4], 1 µM (≈ 0.521 µg/mL); in data set [5], 3.8 µM (≈ 1.98 µg/mL); in [6], 0.1 µM (≈ 0.0521 µg/mL). The MIC stood at 1 µM (≈ 0.521 µg/mL) in data set [7] and 0.1 µM (≈ 0.0521 µg/mL) in data set [8]. In [9], the logD amounted to 1.8.

Take `CC(=O)c1ccc2c(c1)N(CCN1CCC(NCc3ccc4c(n3)NC(=O)CO4)CC1)C(=O)CO2`: the MIC in [1] came out at 1 µM (≈ 0.48 µg/mL); in data set [2] it was 0.1 µM (≈ 0.048 µg/mL); in data set [3], 16.7 µM (≈ 8.01 µg/mL); in [4] it was 2.1 µM (≈ 1.01 µg/mL); in data set [5] it was 2.1 µM (≈ 1.01 µg/mL); in [6], 0.3 µM (≈ 0.144 µg/mL). In addition, the results for the MIC in [7] and in data set [8] were 1 µM (≈ 0.48 µg/mL) and 0.3 µM (≈ 0.144 µg/mL), respectively. In data set [9], this molecule came in with a logD of 0.4.

In the case of `N#Cc1ccc2c(c1)N(CCN1CCC(NCc3ccc4c(n3)NC(=O)CO4)CC1)C(=O)CO2`, the MIC in [1] is 0.3 µM (≈ 0.139 µg/mL); in data set [2], less than 0.02 µM; in [10], 4.3 µM (≈ 1.99 µg/mL); in data set [3], 3.8 µM (≈ 1.76 µg/mL); in [4] it was 0.8 µM (≈ 0.37 µg/mL); in [5], 0.5 µM (≈ 0.231 µg/mL). Further, the MIC in data set [6] was determined as 0.1 µM (≈ 0.0463 µg/mL); in [7], 0.3 µM (≈ 0.139 µg/mL). The IC50 in [11] came out at 36 nM; in data set [12], 3.2 nM. In addition, in data set [9], the logD worked out at 0.2.

For `O=C1COc2ccc(CNC3CCN(CCN4C(=O)COc5ccc(Cl)cc54)CC3)nc2N1`, the MIC was 0.5 µM (≈ 0.236 µg/mL) in data set [1]; less than 0.02 µM in data set [2]; 4.2 µM (≈ 1.98 µg/mL) in [3]; 0.5 µM (≈ 0.236 µg/mL) in data set [4]; 0.5 µM (≈ 0.236 µg/mL) in data set [5]; 0.1 µM (≈ 0.0472 µg/mL) in data set [6]. Moreover, the values for the MIC in data set [7] and in [8] were 0.3 µM (≈ 0.142 µg/mL) and 0.1 µM (≈ 0.0472 µg/mL), respectively. Moreover, the IC50 in data set [11] came out at 23 nM. This molecule gave a logD in [9] of 1.3.

Turning to `O=C1COc2ccc(CNC3CCN(CCN4C(=O)COc5ccc(F)cc54)CC3)nc2N1`, the MIC is 0.5 µM (≈ 0.228 µg/mL) in [1]; 0.1 µM (≈ 0.0455 µg/mL) in data set [2]; 6.2 µM (≈ 2.82 µg/mL) in [3]; 1.1 µM (≈ 0.501 µg/mL) in data set [4]; 0.6 µM (≈ 0.273 µg/mL) in data set [5]; 0.1 µM (≈ 0.0455 µg/mL) in data set [6]. This molecule registered an MIC in [7] of 0.6 µM (≈ 0.273 µg/mL). The molecule further showed a logD in data set [9] of 0.9.

Turning to `COc1ccc2c(c1)N(CCN1CCC(NCc3ccc4c(n3)NC(=O)CO4)CC1)C(=O)CO2`, the MIC is 0.1 µM (≈ 0.0468 µg/mL) in data set [2]; 8.6 µM (≈ 4.02 µg/mL) in data set [3]; 1.1 µM (≈ 0.514 µg/mL) in [4]; 0.5 µM (≈ 0.234 µg/mL) in data set [5]; 0.1 µM (≈ 0.0468 µg/mL) in data set [6]; 0.3 µM (≈ 0.14 µg/mL) in data set [7]. In [8], this molecule came in with an MIC of 0.1 µM (≈ 0.0468 µg/mL). Besides, the IC50 in data set [12] came out at 5 nM. The same molecule came in with a logD in data set [9] of 0.9.

With `O=C1COc2ccc(CNC3CCN(CCN4C(=O)COc5ccc(-c6ccco6)cc54)CC3)nc2N1`, the MIC stood at 2 µM (≈ 1.01 µg/mL) in data set [1]; 0.06 µM (≈ 0.0302 µg/mL) in [2]; 15.9 µM (≈ 8.01 µg/mL) in data set [10]; 15.9 µM (≈ 8.01 µg/mL) in [3]; 0.5 µM (≈ 0.252 µg/mL) in data set [4]; 2 µM (≈ 1.01 µg/mL) in data set [5]. The MIC in data set [6] was determined as 0.3 µM (≈ 0.151 µg/mL); in [7], 0.5 µM (≈ 0.252 µg/mL); in [8] it was 0.06 µM (≈ 0.0302 µg/mL). Moreover, the IC50 in data set [11] is 18 nM. The logD in data set [9] came to 2.2.

The values above are taken from ChEMBL document CHEMBL1821639, “Exploring Left-Hand-Side substitutions in the benzoxazinone series of 4-amino-piperidine bacterial type IIa topoisomerase inhibitors” (Bioorg Med Chem Lett, 2011).
